Values after ≈ are worked out from the molar mass of the structure shown.

The source of these data is ChEMBL document CHEMBL4342512, “Discovery of [1,2,4]Triazolo[1,5-a]pyridine Derivatives as Potent and Orally Bioavailable RORγt Inverse Agonists” (ACS Med Chem Lett, 2020).

Series [1] can be described thus: Apparent permeability across apical to basolateral side in human Caco2 cells. It counts as ADME, cell-based. Conditions: Caco-2. Summed up:
(§1)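 Bidirectional permeability was measured in the apical-to-basolateral and basolateral-to-apical directions.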

A short description of series [2]: Metabolic stability in human liver microsomes assessed as intrinsic clearance. The format is ADME, Microsome. In general terms: Liver microsomes are vesicles of endoplasmic reticulum, rich in cytochrome P450 enzymes.
The nature of series [3]: Metabolic stability in mouse liver microsomes assessed as intrinsic clearance. It counts as ADME, Microsome.
The nature of series [4]: Apparent permeability across basolateral to apical side in human Caco2 cells. It counts as ADME, cell-based. Conditions: Caco-2. Summed up:
as §1
In general terms: Passage across Caco-2 layers is used to estimate intestinal permeability.

Series [5] can be described thus: Unbound clearance in mouse at 2 umol/kg, po and 1 umol/kg, iv administered using cassette dosing. The format is ADME, organism-based. Conditions: in vivo. Summed up: (§2)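 Mouse PK by cassette dosing. The combined compounds were given orally at 2 μmol/kg and intravenously at 1 μmol/kg. PK parameters were derived from the plasma profiles.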
Series [6] can be described thus: AUC in mouse at 2 umol/kg, po administered using cassette dosing. It counts as ADME, organism-based. Conditions: in vivo. The procedure, abridged:
as §2

Series [7] in a line: Protein binding in human plasma. The format is ADME, cell-free. Particulars: read-out: PPB (converted). The procedure, abridged: (§3)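 Plasma protein binding was determined in human or mouse plasma.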
Series [8] is described as follows: Bioavailability in mouse at 2 umol/kg, po and 1 umol/kg, iv administered using cassette dosing. It counts as ADME, organism-based. Particulars: in vivo. The procedure, abridged: as §2
Series [9] can be described thus: Volume of distribution at steady state in mouse at 2 umol/kg, po and 1 umol/kg, iv administered using cassette dosing. It counts as ADME, organism-based. Conditions: in vivo, read-out: Vdss. Summed up: as §2
Series [10] in a line: Half life in mouse at 2 umol/kg, po administered using cassette dosing. The format is ADME, organism-based. Particulars: in vivo. Summed up: as §2
The nature of series [11]: Half life in mouse at 1 umol/kg, iv administered using cassette dosing. It counts as ADME, organism-based. Particulars: in vivo. Summed up: as §2
The nature of series [12]: Solubility of compound in aqueous medium at pH 6.8. It counts as physicochemical. Summed up:
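Solubility was measured in the second fluid of the Japanese Pharmacopoeia Disintegration Test (pH 6.8).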

Series [13] can be described thus: Protein binding in mouse plasma. The format is ADME, cell-free. Particulars: read-out: PPB (converted). Summed up: as §3
Series [14] in a line: Clearance in mouse at 2 umol/kg, po and 1 umol/kg, iv administered using cassette dosing. The format is ADME, organism-based. Conditions: in vivo. Summed up:
as §2

Series [15] is described as follows: Drug metabolism in human hepatocytes assessed as cyclopentyl derived oxidative adduct formation by mass spectrometry. It counts as ADME, cell-based, Hepatocyte.
Series [16] is described as follows: Drug metabolism in human hepatocytes assessed as central triazolo-pyridine core derived metabolic soft spot formation by mass spectrometry. It counts as ADME, cell-based, Hepatocyte.

In general, Papp A→B refers to the apparent permeability from the apical to the basolateral side of a cell layer. The term Papp B→A denotes the apparent permeability from the basolateral to the apical side of a cell layer. What is called AUC is concentration integrated over time. High values mean high exposure, low ones low exposure. The half-life is how long it takes for the measured level to halve. The term solubility denotes the concentration that dissolves in the medium under given conditions. Higher therefore signals a readily soluble substance. Regarding `Cc1ccc(C(=O)Nc2cc(F)cc(CN3CCN(C(=O)C4CCCC4)[C@@H](C)C3)c2C)cn1`, in [1], the Papp A→B amounted to 40 ×10⁻⁶ cm/s. Also, the CLH worked out at 88 µL/min/mg in [2] and 110 µL/min/mg in [3]. The Papp B→A in series [4] amounted to 55 ×10⁻⁶ cm/s. The same compound gave a CL free in [5] of 767 mL/min/kg. Also, the AUC in series [6] stood at 0.49 µM·h. Also, the figures for the fraction unbound in series [7] and in series [13] were 0.003 and 0.043, respectively. Also, the bioavailability in series [8] was 48%. Further, in series [9], the Vd was found to be 1.6 L/kg. Besides, the half-life in series [10] and in series [11] was 0.7 h in each case. Besides, in series [12], the solubility came to 71 µM (≈ 32.1 µg/mL). Moreover, the clearance in series [14] is 33.3 mL/min/kg.
For the compound `Cc1ccc(C(=O)Nc2cn3ncnc3c(CN3CCN(C(=O)C4CCC(F)(F)C4)[C@@H](C)C3)c2C)cn1` (stereo partly specified), in series [2], the CLH is under 10 µL/min/mg.
On the same count and under the same terms, under `Cc1ccc(C(=O)Nc2cn3ncnc3c(CN3CCN(C(=O)c4ccccc4)[C@@H](C)C3)c2C)cn1` stands 21 µL/min/mg.
The same measure, in the same setting: under `Cc1ccc(C(=O)Nc2cn3ncnc3c(CN3CCN(C(=O)C(C)C)[C@@H](C)C3)c2C)cn1` stands 240 µL/min/mg.
With `Cc1ccc(C(=O)Nc2cn3ncnc3c(O[C@H]3CCN(C(=O)CC(C(F)(F)F)C(F)(F)F)[C@@H](C)C3)c2C)cn1`, the Papp A→B in [1] turned out to be 31 ×10⁻⁶ cm/s. Further, the CLH in [2] turned out to be 10 µL/min/mg; in [3], 30 µL/min/mg. The Papp B→A in series [4] amounted to 51 ×10⁻⁶ cm/s. The compound further showed a CL free in series [5] of 18.3 mL/min/kg. Besides, in [6], the AUC is 15 µM·h. The fraction unbound in series [7] was 0.082; in series [13] it was 0.135. For the same compound, the bioavailability in series [8] turned out to be 120%. Moreover, the Vd in [9] was 0.8 L/kg. Besides, the half-life in series [10] was 3.6 h; in [11], 3.9 h. Also, in series [12], the solubility came to 170 µM (≈ 97.3 µg/mL). Further, the clearance in series [14] is 2.5 mL/min/kg.
For `Cc1ccc(C(=O)Nc2cn3ncnc3c(CN3CCN(C(=O)C4CCOCC4)[C@@H](C)C3)c2C)cn1`, the CLH in series [2] was under 10 µL/min/mg.
The same measure, in the same setting: as for `Cc1ccc(C(=O)Nc2cn3ncnc3c(CN3CCN(C(=O)CCC(F)(F)F)[C@@H](C)C3)c2C)cn1`, the figure is under 10 µL/min/mg; as for `Cc1ccc(C(=O)Nc2cn3ncnc3c(O[C@@H]3CCN(C(=O)CC(C(F)(F)F)C(F)(F)F)[C@@H](C)C3)c2C)cn1`, 28 µL/min/mg.
As for `Cc1ccc(C(=O)Nc2cn3ncnc3c(CN3CCN(C(=O)CC(C)C)[C@@H](C)C3)c2C)cn1`, the CLH in series [2] turned out to be 20 µL/min/mg.
For the compound `Cc1ccc(C(=O)Nc2cc3nncn3c(CN3CCN(C(=O)C4CCCC4)[C@@H](C)C3)c2C)cn1`, in series [2], the CLH was found to be 59 µL/min/mg.
`Cc1ccc(C(=O)Nc2cn3ncnc3c(CN3CCN(C(=O)CC(C(F)(F)F)C(F)(F)F)[C@@H](C)C3)c2C)cn1`: in series [1], the Papp A→B came to 9.6 ×10⁻⁶ cm/s. Further, the CLH in series [2] and in series [3] was under 10 µL/min/mg throughout. For the same compound, in series [4], the Papp B→A is 36 ×10⁻⁶ cm/s. The CL free in series [5] is 75 mL/min/kg. In series [6], this compound showed an AUC of 2.3 µM·h. Besides, the fraction unbound in [7] was 0.139; in [13], 0.233. Moreover, in [8], the bioavailability turned out to be 110%. Besides, the Vd in series [9] is 1.1 L/kg. The results for the half-life in [10] and in [11] were 1.1 h and 1 h, respectively. Further, the concentration in solution in [12] (solubility) was 200 µM (≈ 114 µg/mL). Moreover, in series [14], the clearance was 18.3 mL/min/kg.
Regarding `Cc1ccc(C(=O)Nc2cn3ncnc3c(CN3CCN(C(=O)C4CCCC4)[C@@H](C)C3)c2C)cn1`, in [1], the Papp A→B turned out to be 2.5 ×10⁻⁶ cm/s. Moreover, the CLH is 32 µL/min/mg in [2] and 11 µL/min/mg in [3]. Besides, in series [4], the Papp B→A was 46 ×10⁻⁶ cm/s. For the same compound, the values for the Drug metabolism entry in [15] and in [16] were “Metabolite_Detected” and “Metabolite_Notdetected”, respectively. Moreover, in [5], the CL free turned out to be 88.3 mL/min/kg. Also, the AUC in series [6] was found to be 0.84 µM·h. The fraction unbound is 0.227 in [7] and 0.212 in series [13]. Besides, the bioavailability in series [8] is 47%. For the same compound, the Vd in series [9] was found to be 0.77 L/kg. Further, the half-life in [10] is 1.2 h; in series [11] it was 1.4 h. Further, the solubility in series [12] turned out to be 190 µM (≈ 90.4 µg/mL). This compound gave a clearance in series [14] of 18.3 mL/min/kg.
